# Laboratory results published in ChEMBL document CHEMBL4033712, “Synthesis and biological evaluation of new C-12(α/β)-(N-) sulfamoyl-phenylamino-14-deoxy-andrographolide derivatives as potent anti-cancer agents” (Bioorg Med Chem Lett, 2017).
# Assays:
# Type in all cases: functional
# [1] = test system: SW-620; assay: Anticancer activity against human SW620 cells assessed as cell growth at 10 uM after 48 hrs by sulforhodamine B assay relative to control; conditions: SW-620, 48 h, read-out: Activity
# Summary of the method: (§1)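 NCI-60 single-dose screen: compound added at 10 µM, cultures incubated 48 h. End point by sulforhodamine B protein-binding dye. Value reported as percent growth of treated cells relative to untreated control cells.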
# [2] = test system: MCF7; assay: Anticancer activity against human MCF7 cells assessed as cell growth at 10 uM after 48 hrs by sulforhodamine B assay relative to control; conditions: MCF7, 48 h, read-out: Activity
# Summary of the method: (§2)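 Single-dose NCI-60 panel screen: compound added at 10 µM and the culture incubated 48 h. The end point was read by protein staining with sulforhodamine B. The value is percent growth of treated cells relative to untreated control cells, reported as a mean graph across the panel.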
# [3] = test system: Hs-578T; assay: Anticancer activity against human Hs 578T cells assessed as cell growth at 10 uM after 48 hrs by sulforhodamine B assay relative to control; conditions: read-out: Activity; summary of the method: as §2
# [4] = test system: BT-549; assay: Anticancer activity against human BT549 cells assessed as cell growth at 10 uM after 48 hrs by sulforhodamine B assay relative to control; conditions: BT-549, 48 h, read-out: Activity; summary of the method: as §2
# [5] = test system: U-251; assay: Anticancer activity against human U251 cells assessed as cell growth at 10 uM after 48 hrs by sulforhodamine B assay relative to control; conditions: U-251, 48 h, read-out: Activity; summary of the method: as §1
# [6] = test system: LOX IMVI; assay: Anticancer activity against human LOXIMVI cells assessed as cell growth at 10 uM after 48 hrs by sulforhodamine B assay relative to control; conditions: read-out: Activity; summary of the method: as §2
# [7] = test system: PC-3; assay: Anticancer activity against human PC3 cells assessed as cell growth at 10 uM after 48 hrs by sulforhodamine B assay relative to control; conditions: PC-3, 48 h, read-out: Activity; summary of the method: as §2
# [8] = test system: COLO 205; assay: Anticancer activity against human COLO205 cells assessed as cell growth at 10 uM after 48 hrs by sulforhodamine B assay relative to control; conditions: COLO 205, 48 h, read-out: Activity; summary of the method: as §2
# [9] = test system: ACHN; assay: Anticancer activity against human ACHN cells assessed as cell growth at 10 uM after 48 hrs by sulforhodamine B assay relative to control; conditions: read-out: Activity; summary of the method: as §2
# [10] = test system: UO-31; assay: Anticancer activity against human UO31 cells assessed as cell growth at 10 uM after 48 hrs by sulforhodamine B assay relative to control; conditions: UO-31, 48 h, read-out: Activity; summary of the method: as §1
# [11] = test system: HCT-15; assay: Anticancer activity against human HCT15 cells assessed as cell growth at 10 uM after 48 hrs by sulforhodamine B assay relative to control; conditions: HCT-15, 48 h, read-out: Activity; summary of the method: as §2
# [12] = test system: UACC-257; assay: Anticancer activity against human UACC257 cells assessed as cell growth at 10 uM after 48 hrs by sulforhodamine B assay relative to control; conditions: UACC-257, 48 h, read-out: Activity; summary of the method: as §1
# [13] = test system: SR; assay: Anticancer activity against human SR cells assessed as cell growth at 10 uM after 48 hrs by sulforhodamine B assay relative to control; conditions: read-out: Activity; summary of the method: as §1
# [14] = test system: M14; assay: Anticancer activity against human M14 cells assessed as cell growth at 10 uM after 48 hrs by sulforhodamine B assay relative to control; conditions: M14, 48 h, read-out: Activity; summary of the method: as §2
# [15] = test system: CCRF-CEM; assay: Anticancer activity against human CCRF-CEM cells assessed as cell growth at 10 uM after 48 hrs by sulforhodamine B assay relative to control; conditions: read-out: Activity; summary of the method: as §2
# [16] = test system: NCI/ADR-RES; assay: Anticancer activity against human NCI/ADR-RES cells assessed as cell growth at 10 uM after 48 hrs by sulforhodamine B assay relative to control; conditions: read-out: Activity; summary of the method: as §2
# [17] = test system: SF-295; assay: Anticancer activity against human SF295 cells assessed as cell growth at 10 uM after 48 hrs by sulforhodamine B assay relative to control; conditions: SF-295, 48 h, read-out: Activity; summary of the method: as §2
# [18] = test system: HT-29; assay: Anticancer activity against human HT-29 cells assessed as cell growth at 10 uM after 48 hrs by sulforhodamine B assay relative to control; conditions: HT-29, 48 h, read-out: Activity; summary of the method: as §2
# [19] = test system: MDA-MB-435; assay: Anticancer activity against human MDA-MB-435 cells assessed as cell growth at 10 uM after 48 hrs by sulforhodamine B assay relative to control; conditions: MDA-MB-435, 48 h, read-out: Activity; summary of the method: as §2
# [20] = test system: K562; assay: Anticancer activity against human K562 cells assessed as cell growth at 10 uM after 48 hrs by sulforhodamine B assay relative to control; conditions: K562, 48 h, read-out: Activity; summary of the method: as §2
# [21] = test system: SK-OV-3; assay: Anticancer activity against human SKOV3 cells assessed as cell growth at 10 uM after 48 hrs by sulforhodamine B assay relative to control; conditions: SK-OV-3, 48 h, read-out: Activity; summary of the method: as §2
# [22] = test system: SK-MEL-28; assay: Anticancer activity against human SK-MEL-28 cells assessed as cell growth at 10 uM after 48 hrs by sulforhodamine B assay relative to control; conditions: SK-MEL-28, 48 h, read-out: Activity; summary of the method: as §2
# [23] = test system: EKVX; assay: Anticancer activity against human EKVX cells assessed as cell growth at 10 uM after 48 hrs by sulforhodamine B assay relative to control; conditions: read-out: Activity; summary of the method: as §2
# [24] = test system: RPMI-8226; assay: Anticancer activity against human RPMI8226 cells assessed as cell growth at 10 uM after 48 hrs by sulforhodamine B assay relative to control; conditions: RPMI-8226, 48 h, read-out: Activity; summary of the method: as §2
# [25] = test system: SK-MEL-5; assay: Anticancer activity against human SK-MEL-5 cells assessed as cell growth at 10 uM after 48 hrs by sulforhodamine B assay relative to control; conditions: SK-MEL-5, 48 h, read-out: Activity; summary of the method: as §2
# [26] = test system: NCI-H23; assay: Anticancer activity against human NCI-H23 cells assessed as cell growth at 10 uM after 48 hrs by sulforhodamine B assay relative to control; conditions: NCI-H23, 48 h, read-out: Activity; summary of the method: as §2
# [27] = test system: SNB-75; assay: Anticancer activity against human SNB75 cells assessed as cell growth at 10 uM after 48 hrs by sulforhodamine B assay relative to control; conditions: SNB-75, 48 h, read-out: Activity; summary of the method: as §1
# [28] = test system: CAKI-1; assay: Anticancer activity against human Caki1 cells assessed as cell growth at 10 uM after 48 hrs by sulforhodamine B assay relative to control; conditions: CAKI-1, 48 h, read-out: Activity; summary of the method: as §2
# [29] = test system: OVCAR-3; assay: Anticancer activity against human OVCAR3 cells assessed as cell growth at 10 uM after 48 hrs by sulforhodamine B assay relative to control; conditions: OVCAR-3, 48 h, read-out: Activity; summary of the method: as §2
# [30] = test system: MDA-MB-468; assay: Anticancer activity against human MDA-MB-468 cells assessed as cell growth at 10 uM after 48 hrs by sulforhodamine B assay relative to control; conditions: MDA-MB-468, 48 h, read-out: Activity; summary of the method: as §2
# [31] = test system: MDA-MB-231; assay: Anticancer activity against human MDA-MB-231 cells assessed as cell growth at 10 uM after 48 hrs by sulforhodamine B assay relative to control; conditions: MDA-MB-231, 48 h, read-out: Activity; summary of the method: as §2
# [32] = test system: NCI-H226; assay: Anticancer activity against human NCI-H226 cells assessed as cell growth at 10 uM after 48 hrs by sulforhodamine B assay relative to control; conditions: NCI-H226, 48 h, read-out: Activity; summary of the method: as §2
compound,measurement,setting,value
C=C1CC[C@@H]2[C@](C)(COC(C)=O)[C@H](OC(C)=O)CC[C@@]2(C)[C@H]1CC(Nc1ccc(S(=O)(=O)Nc2nccs2)cc1)C1=CCOC1=O (some centres not stated),growth at 10 µM,[1],-72.7%
same,growth at 10 µM,[2],-21.3%
same,growth at 10 µM,[3],51.9%
same,growth at 10 µM,[4],-23.5%
same,growth at 10 µM,[5],4.21%
same,growth at 10 µM,[6],-88.3%
same,growth at 10 µM,[7],21.8%
same,growth at 10 µM,[8],-24.6%
same,growth at 10 µM,[9],-46.6%
same,growth at 10 µM,[10],13.5%
same,growth at 10 µM,[11],-39.2%
same,growth at 10 µM,[12],22.4%
same,growth at 10 µM,[13],-5.84%
same,growth at 10 µM,[14],8.12%
same,growth at 10 µM,[15],-27.7%
same,growth at 10 µM,[16],9.2%
same,growth at 10 µM,[17],73%
same,growth at 10 µM,[18],-42.7%
same,growth at 10 µM,[19],-8.31%
same,growth at 10 µM,[20],3.4%
same,growth at 10 µM,[21],79.9%
same,growth at 10 µM,[22],-16.3%
same,growth at 10 µM,[23],73.4%
same,growth at 10 µM,[24],-13.3%
same,growth at 10 µM,[25],31.4%
same,growth at 10 µM,[26],38.1%
same,growth at 10 µM,[27],28.3%
same,growth at 10 µM,[28],55.9%
same,growth at 10 µM,[29],-70.2%
same,growth at 10 µM,[30],-59.9%
same,growth at 10 µM,[31],5.69%
same,growth at 10 µM,[32],-14%
